Data: ChEMBL document CHEMBL1156247, “Synthesis and anti-HIV-1 integrase activity of modified dinucleotides” (Eur J Med Chem, 2009)
The source made the active and inactive calls. No cut-off for these calls is given here.

How the values were obtained:
[1] = target: Human immunodeficiency virus type 1 integrase (Human immunodeficiency virus 1, UniProt Q7ZJM1); assay: Inhibition of recombinant HIV1 integrase 3^-end processing and strand transfer activity after 1 hr
In short: (§1)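 Recombinant HIV-1 integrase (100 nM) with 12.5 nM 21-mer double-stranded DNA substrate in 10 mM HEPES pH 7.2, 1 mM DTT, 7.5 mM MgCl₂, 1 hr at 37 °C. Compound was titrated from 300 nM upward; an EDTA (10 mM) lane and a no-drug lane were included. 3′-processed and strand-transfer products were resolved on denaturing 18% acrylamide/urea gels.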

[2] = target: Human immunodeficiency virus type 1 integrase (Human immunodeficiency virus 1) (UniProt Q7ZJM1); assay: Inhibition of recombinant HIV1 integrase 3^-end processing and strand transfer activity at 300 uM to 300 nM after 1 hr by PAGE analysis; in short: as §1
Human immunodeficiency virus type 1 integrase (Human immunodeficiency virus 1), sequence (Q7ZJM1 as listed by the source): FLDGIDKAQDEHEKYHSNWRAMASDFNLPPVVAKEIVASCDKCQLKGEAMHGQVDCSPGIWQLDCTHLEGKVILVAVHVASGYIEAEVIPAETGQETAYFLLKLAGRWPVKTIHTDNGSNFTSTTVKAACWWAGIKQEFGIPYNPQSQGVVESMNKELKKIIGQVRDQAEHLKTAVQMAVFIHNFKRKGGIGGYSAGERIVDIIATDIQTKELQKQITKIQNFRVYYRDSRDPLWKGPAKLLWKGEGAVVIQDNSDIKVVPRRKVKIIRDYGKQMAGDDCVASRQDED

[3] = target: Human immunodeficiency virus type 1 integrase (Human immunodeficiency virus 1) (UniProt Q7ZJM1); assay: Ratio of D-d-5^ CpA3^ IC50 to compound IC50 for recombinant HIV1 integrase 3^-end processing and strand transfer activity

Human immunodeficiency virus type 1 integrase, sequence (Q7ZJM1 whole entry): as the sequence (Q7ZJM1 as listed by the source) above

IC50 [1]	Activity [2]	Ratio IC50 [3]	SMILES
> 340 µM	–	–	NCCCCCNc1ccn([C@H]2C[C@H](OP(=O)(O)OC[C@H]3O[C@@H](n4cnc5c(N)ncnc54)C[C@@H]3O)[C@@H](CO)O2)c(=O)n1
≥ 340 µM	–	–	N=C(N)NCCCCNP(=O)(OC[C@H]1O[C@@H](n2cnc3c(N)ncnc32)C[C@@H]1O)O[C@H]1C[C@H](n2ccc(N)nc2=O)O[C@@H]1CO (stereo not given in full)
13.2 µM	Active	–	COc1ccc2nc3cc(Cl)ccc3c(NCCCCCCOP(=O)(O)OC[C@H]3O[C@@H](n4ccc(N)nc4=O)C[C@@H]3OP(=O)(O)OC[C@H]3O[C@@H](n4cnc5c(N)ncnc54)C[C@@H]3OP(=O)(O)O)c2c1
13.9 µM	–	–	Nc1ccn([C@H]2C[C@H](OP(=O)(O)OC[C@H]3O[C@@H](n4cnc5c(N)ncnc54)C[C@@H]3OP(=O)(O)O)[C@@H](COP(=O)(O)SCCCCCC(=O)Nc3cccc4c3C(=O)c3ccccc3C4=O)O2)c(=O)n1
≥ 340 µM	–	–	Nc1ccn([C@H]2C[C@H](O)[C@@H](COP(=O)(S)OC[C@H]3O[C@@H](n4cnc5c(N)ncnc54)C[C@@H]3O)O2)c(=O)n1 (stereo not given in full)
13.4 µM	–	–	Nc1ccn([C@H]2C[C@H](OP(=O)(O)OC[C@H]3O[C@@H](n4cnc5c(N)ncnc54)C[C@@H]3OP(=O)(O)O)[C@@H](COP(=O)(O)SCCCCCC(=O)Nc3ccc(N)c4c3C(=O)c3ccccc3C4=O)O2)c(=O)n1
> 340 µM	–	–	NCCCCCCNc1ccn([C@H]2C[C@H](OP(=O)(O)OC[C@H]3O[C@@H](n4cnc5c(N)ncnc54)C[C@@H]3O)[C@@H](CO)O2)c(=O)n1
> 1000 µM	–	–	NCCNc1ccn([C@H]2C[C@H](OP(=O)(O)OC[C@H]3O[C@@H](n4cnc5c(N)ncnc54)C[C@@H]3O)[C@@H](CO)O2)c(=O)n1
≥ 340 µM	–	–	NCCCCNP(=O)(OC[C@H]1O[C@@H](n2cnc3c(N)ncnc32)C[C@@H]1O)O[C@H]1C[C@H](n2ccc(N)nc2=O)O[C@@H]1CO (stereo not given in full)
21 µM	–	–	Nc1ccn([C@H]2C[C@H](OP(=O)(O)OC[C@H]3O[C@@H](n4cnc5c(N)ncnc54)C[C@@H]3OP(=O)(O)O)[C@@H](COP(=O)(O)OCCCCCCNC(=O)c3ccc4c(c3)C(=O)c3cc(C(=O)NCCCCCCO)ccc3C4=O)O2)c(=O)n1 (stereo in doubt; 28)
≥ 340 µM	–	–	Nc1ccn([C@H]2C[C@H](OP(=O)(S)OC[C@H]3O[C@@H](n4cnc5c(N)ncnc54)C[C@@H]3O)[C@@H](CO)O2)c(=O)n1 (stereo not given in full)
> 100 µM	–	–	Nc1ccn([C@H]2C[C@H](OP(=O)(O)OC[C@H]3O[C@@H](n4cnc5c(N)ncnc54)C[C@@H]3OP(=O)(O)NCCCO)[C@@H](COP(=O)(O)O)O2)c(=O)n1
> 100 µM	–	–	COc1ccc2nc3cc(Cl)ccc3c(NCCC[N+](C)(C)CCCSP(=O)(O)OC[C@H]3O[C@@H](n4ccc(N)nc4=O)C[C@@H]3OP(=O)([O-])OC[C@H]3O[C@@H](n4cnc5c(N)ncnc54)C[C@@H]3OP(=O)(O)O)c2c1
> 100 µM	–	–	NCCCCCCNP(=O)(O)O[C@H]1C[C@H](n2cnc3c(N)ncnc32)O[C@@H]1COP(=O)(O)O[C@H]1C[C@H](n2ccc(N)nc2=O)O[C@@H]1COP(=O)(O)O
> 1000 µM	–	–	NCCCNc1ccn([C@H]2C[C@H](OP(=O)(O)OC[C@H]3O[C@@H](n4cnc5c(N)ncnc54)C[C@@H]3O)[C@@H](CO)O2)c(=O)n1
> 100 µM	–	–	COc1ccc2nc3cc(Cl)ccc3c(NCCCCCCSP(=O)(O)O[C@H]3C[C@H](n4cnc5c(N)ncnc54)O[C@@H]3COP(=O)(O)O[C@H]3C[C@H](n4ccc(N)nc4=O)O[C@@H]3COP(=O)(O)O)c2c1
≥ 340 µM	–	–	Nc1ccn([C@H]2C[C@H](OP(=O)(O)O[C@H]3C[C@H](n4cnc5c(N)ncnc54)O[C@@H]3CO)[C@@H](CO)O2)c(=O)n1
340 µM	–	–	Nc1ccn([C@H]2C[C@H](OP(=O)(O)OC[C@H]3O[C@@H](n4cnc5c(N)ncnc54)C[C@@H]3O)[C@@H](CO)O2)c(=O)n1
> 100 µM	–	–	COc1ccc2nc3cc(Cl)ccc3c(NCCC[N+](C)(C)CCCSP(=O)(O)O[C@H]3C[C@H](n4cnc5c(N)ncnc54)O[C@@H]3COP(=O)([O-])O[C@H]3C[C@H](n4ccc(N)nc4=O)O[C@@H]3COP(=O)(O)O)c2c1

IC50 [1]	Activity [2]	Ratio IC50 [3]	SMILES
> 340 µM	–	–	N=C(N)NCCCCNc1ccn([C@H]2C[C@H](OP(=O)(O)OC[C@H]3O[C@@H](n4cnc5c(N)ncnc54)C[C@@H]3O)[C@@H](CO)O2)c(=O)n1
> 100 µM	–	–	Nc1ccn([C@H]2C[C@H](OP(=O)(O)OC[C@H]3O[C@@H](n4cnc5c(N)ncnc54)C[C@@H]3OP(=O)(O)NCCCCCCCCCCCCO)[C@@H](COP(=O)(O)O)O2)c(=O)n1
> 100 µM	–	–	COc1ccc2nc3cc(Cl)ccc3c(NCCCCSP(=O)(O)O[C@H]3C[C@H](n4cnc5c(N)ncnc54)O[C@@H]3COP(=O)(O)O[C@H]3C[C@H](n4ccc(N)nc4=O)O[C@@H]3COP(=O)(O)O)c2c1
102 µM	–	3	NCCCCNP(=O)(OC[C@H]1O[C@@H](n2ccc(N)nc2=O)C[C@@H]1O)OC[C@H]1O[C@@H](n2cnc3c(N)ncnc32)C[C@@H]1O (stereo not given in full)
30 µM	–	–	Nc1ccn([C@H]2C[C@H](OP(=O)(O)OC[C@H]3O[C@@H](n4cnc5c(N)ncnc54)C[C@@H]3OP(=O)(O)O)[C@@H](COP(=O)(O)O[C@H]3C[C@H](OCCCc4ccc5c6cccc7cccc(c8cccc4c85)c76)O[C@@H]3CO)O2)c(=O)n1
> 1000 µM	–	–	NCCCCNc1ccn([C@H]2C[C@H](OP(=O)(O)OC[C@H]3O[C@@H](n4cnc5c(N)ncnc54)C[C@@H]3O)[C@@H](CO)O2)c(=O)n1
100 µM	–	3	NCCCCNP(=O)(O[C@H]1C[C@H](n2ccc(N)nc2=O)O[C@@H]1CO)O[C@H]1C[C@H](n2cnc3c(N)ncnc32)O[C@@H]1CO (stereo not given in full)
110 µM	–	3	Nc1ccn([C@H]2C[C@H](OP(=O)(S)O[C@H]3C[C@H](n4cnc5c(N)ncnc54)O[C@@H]3CO)[C@@H](CO)O2)c(=O)n1 (stereo not given in full)
> 340 µM	–	–	N=C(N)NCCCCCNc1ccn([C@H]2C[C@H](OP(=O)(O)OC[C@H]3O[C@@H](n4cnc5c(N)ncnc54)C[C@@H]3O)[C@@H](CO)O2)c(=O)n1
> 340 µM	–	–	N=C(N)NCCCCCCNc1ccn([C@H]2C[C@H](OP(=O)(O)OC[C@H]3O[C@@H](n4cnc5c(N)ncnc54)C[C@@H]3O)[C@@H](CO)O2)c(=O)n1
1.8 µM	Active	–	Nc1ccn([C@H]2C[C@H](OP(=O)(O)OC[C@H]3O[C@@H](n4cnc5c(N)ncnc54)C[C@@H]3OP(=O)(O)O)[C@@H](COP(=O)(O)OCCCCCCNCc3ccc4c5cccc6cccc(c7cccc3c74)c65)O2)c(=O)n1
100 µM	–	3	N=C(N)NCCCCNP(=O)(O[C@H]1C[C@H](n2ccc(N)nc2=O)O[C@@H]1CO)O[C@H]1C[C@H](n2cnc3c(N)ncnc32)O[C@@H]1CO (stereo not given in full)
–	Active	–	Nc1ccn([C@H]2C[C@H](OP(=O)(O)OC[C@H]3O[C@@H](n4cnc5c(N)ncnc54)C[C@@H]3OP(=O)(O)O)[C@@H](COP(=O)(O)OCCCCCCNC(=O)c3ccc4c(c3)C(=O)c3cc(C(=O)NCCCCCCO)ccc3C4=O)O2)c(=O)n1 (stereo in doubt; 29) [listing 1 of 2 here]
100 µM	–	3	N=C(N)NCCCCNP(=O)(OC[C@H]1O[C@@H](n2ccc(N)nc2=O)C[C@@H]1O)OC[C@H]1O[C@@H](n2cnc3c(N)ncnc32)C[C@@H]1O (stereo not given in full)
≥ 340 µM	–	–	Nc1ccn([C@@H]2C[C@@H](O)[C@H](COP(=O)(O)O[C@@H]3C[C@@H](n4cnc5c(N)ncnc54)O[C@H]3CO)O2)c(=O)n1
≥ 340 µM	–	–	Nc1ccn([C@@H]2C[C@@H](OP(=O)(O)OC[C@@H]3O[C@H](n4cnc5c(N)ncnc54)C[C@H]3O)[C@H](CO)O2)c(=O)n1 (single isomer, unassigned)
65.5 µM	–	–	Nc1ccn([C@H]2C[C@H](OP(=O)(O)OC[C@H]3O[C@@H](n4cnc5c(N)ncnc54)C[C@@H]3OP(=O)(O)O)[C@@H](COP(=O)(O)OCCCCCCNC(=O)c3ccc4c(c3)C(=O)c3cc(C(=O)NCCCCCCO)ccc3C4=O)O2)c(=O)n1 (stereo in doubt; 29) [listing 2 of 2 here]
786 µM	–	–	NCCN(CCN)CCCSP(=O)(O)OC[C@H]1O[C@@H](n2ccc(N)nc2=O)C[C@@H]1OP(=O)(O)OC[C@H]1O[C@@H](n2cnc3c(N)ncnc32)C[C@@H]1OP(=O)(O)O
≥ 340 µM	–	–	Nc1ccn([C@H]2C[C@H](O)[C@@H](COP(=O)(O)OC[C@H]3O[C@@H](n4cnc5c(N)ncnc54)C[C@@H]3O)O2)c(=O)n1
